Measurements from different studies.
Lines come from different studies, so protocols differ.
Target: Mitogen-activated protein kinase 9 (MAPK9, Homo sapiens, UniProt P45984)

| SMILES | read-out | method | tested at | remaining binding [%] |
| --- | --- | --- | --- | --- |
| O=C(c1ccc(Nc2ncc(Cl)c(-c3cc4ccccc4s3)n2)cc1)N1CCC(N2CCCC2)CC1 | binding | competition with immobilised ligand | 1 µM | 9.8 |
| Nc1ncc2c(n1)-c1c([nH]c3ccc(C#CC4CC4)cc13)CCCC2 | binding | competition with immobilised ligand | 1 µM | 81 |
| C[C@@H]1CN(c2ccc3ncc(-c4ccc5[nH]nc(C6CC6)c5c4)n3n2)C[C@H](C)O1 | binding | competition with immobilised ligand | 50 nM | 80 |
| C[C@H](c1ccc(F)cc1)N(Cc1cccc(C(=O)O)c1)C(=O)c1cnc2ccccc2c1 | cell-free assay | competition with immobilised ligand | 1 µM | 81 |
| c1cncc(-c2cccc(Nc3nccc(NC4CCCCC4)n3)c2)c1 | binding | competition with immobilised ligand | 10 µM | 74 |
| CN(C)c1ncc(F)c(-c2cnn3ncccc23)n1 | binding |  | 1 µM | 82 |
| CCC(=N\O)/C(C)=C/c1ccc(F)cc1 | cell-free assay | competition with immobilised ligand | 1 µM | 92 |
| N#Cc1ccccc1CSc1nnc2c(n1)[nH]c1ccccc12 | binding | competition with immobilised ligand | 10 µM | 90 |
| CC1CCCN1c1nccc(-c2cnn3ncccc23)n1 (stereo not drawn) | binding |  | 1 µM | 100 |
| O=C(NCCCC1CCCCC1)c1ccc(CNC(=O)c2cnn(-c3ccccc3)c2C(F)(F)F)cc1 | cell-free assay | competition with immobilised ligand | 0.1 µM | 85 |
| O=C(c1ccc(Nc2nccc(-c3cc4ccccc4s3)n2)cc1)N1CCC(N2CCCC2)CC1 | binding | competition with immobilised ligand | 1 µM | 33 |
| CNC(=O)[C@@H]1CC[C@@H](n2c(-c3ccc4cnccc4c3)nc3ccc(C(=O)NCc4cccc(C(N)=O)c4)cc32)C1 | binding | competition with immobilised ligand | 1 µM | 67 |
| COc1ccc2cc(OCC3(C(=O)O)CN(C(=O)c4ccc(F)cc4)C3)ccc2c1 | cell-free assay | competition with immobilised ligand | 1 µM | 100 |
| COc1ccnn2ncc(-c3ccnc(N(C)C)n3)c12 | binding |  | 1 µM | 100 |
| CCOCCn1cc(C(=O)Nc2ccc(-n3nc(-c4cccnc4)cc3C(F)(F)F)cn2)ccc1=O | cell-free assay | competition with immobilised ligand | 1 µM | 97 |
| O=C(Nc1c[nH]nc1C(=O)NC1CCNCC1)c1cc(F)cc(F)c1 | binding | competition with immobilised ligand | 1 µM | 100 |
| COc1cnc(Nc2cccc(S(N)(=O)=O)c2)nc1N1CCN(c2ccccc2)CC1 | binding | competition with immobilised ligand | 1 µM | 72 |
| CN(c1nccc(-c2cnn3ncccc23)n1)C1CC1 | binding |  | 1 µM | 100 |
| CCN1CCN(Cc2ccc(C(=O)Nc3ccc(C)c(Oc4ccc5c(c4)CC(=O)N5)c3)cc2C(F)(F)F)CC1 | binding | competition with immobilised ligand | 1 µM | 29 |
| N[C@@H]1CCN(c2nccc(-c3cnn4ncccc34)n2)C1 | binding |  | 1 µM | 100 |
| CNCc1ccccc1-c1csc([C@H](C)Nc2nc(C)nc3cc(OC)c(OC)cc23)c1 | cell-free assay | competition with immobilised ligand | 1 µM | 71 |
| O=C(c1ccc(Nc2ncc(Cl)c(-c3ccc(Cl)s3)n2)cc1)N1CCC(N2CCCC2)CC1 | binding | competition with immobilised ligand | 1 µM | 1.1 |
| CCC(=O)N[C@H]1CC[C@@H](C(=O)N(C)c2ccc(-c3nc4ccccc4o3)cc2)C1 | cell-free assay | competition with immobilised ligand | 1 µM | 79 |
| C[C@H]1CCN(c2nccc(-c3cnn4ncccc34)n2)C1 | binding |  | 1 µM | 60 |
